Variants at the floor of the assay were thinned out.
B1: tRNA (parent)
chain: GUUCCGUUGGCGUAAUGGUAACGCGUCUCCCUCCUAAGGAGAAGACUGCGGGUUCGAGUCCCGUACGGAACG

Variants of: B1
Test: yeast fitness relative to wild type (ratio to wild type); higher = fitter; tRNA-Arg(CCU), competitive growth, 37 C, YPD
How it was run: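 Start and end populations of a pooled competition were compared by 100-nucleotide paired-end sequencing of gene amplicons. The Saccharomyces cerevisiae strains carried tRNA-Arg(CCU) gene variants at the native genomic locus, synthesised with a 3% per-site mutation rate at 69 sites, and competed in YPD at 37°C for 24 hours in six parallel replicates. Darwinian fitness relative to wild type was based on the change in genotype frequencies. Genotypes required ≥ 100 starting reads, and estimates < 0.5 were set to 0.5.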
In the case of GUUUCGUUGGCGUAAUGGUAACGCGUCUCCCUCCUAAGGUGAAGACCGCGGGUUCGAGUCCCGUACGGAACG, the yeast fitness is reported as 0.643.
For GUUUGGUUGGCGUAAUGGUAACGCGUCUGCGUCCUACGGAGAAGACUGCGGGUUCGAGUCCCAUACGGAACG, the yeast fitness was 0.542.
For GUUUCGUUGGCGUAAUGGUAACGCGUCUCCCUCCUAAGGAGAUGACUGCGGGUUCGAGUCCCGUACGGAACG, the yeast fitness was 0.963.
Variant GUUUCGUUGGCGUAAUGGUAACGCGUCUCCCUCCUAAGGAGACGACUGCGGGUUCGAGUCCCGUACGGAACG has a yeast fitness of 1.01.
In the case of GUUUGGUUGGCGUAAUGGUAACGCGUCUUCCAUCUAAGGAGAAGACUGCGGGUUCGAGUCCCGUACGGAACG, the yeast fitness is reported as at most 0.5.
For GUUUAGUUGGCGUAAUGGUAACGCGUCUCCCUCCUAAGGAGAAGACUGCGGGUUCGAGUCCCGUACGCAACG, the yeast fitness was 0.551.
GUUUCGUUGGCGUAAUGGUAACGCGUCUCCCUCCUAAGGAGAAGCCUGCGGGUUCGAGUGCCGUACGGAACG showed a yeast fitness of 0.671.
Variant GUUUCGUUGGCGUAAUGGUAACGCGUCUCCCUCCUAAGGAGUAGACUGCGGGUUCGAGUCCCGUACCGAACG has a yeast fitness of 0.676.
In the case of GUUUGGUUGGCGUAAUGGUAACGCGUCUCCCUCCUAAGGAGAAGACUGCGGGUUCGAGUACCGUACGGAACG, the yeast fitness is reported as at most 0.5.
GUUUCGUUGGGGUAAUGGUAACGCGUCUUCCUCCUAAGGAGAAGACUGCGGGUUCGAGGCCCGUACGGAACG gave a yeast fitness of at most 0.5.
In the case of GUUUCGUUGGCGUAAUGGUAACGCGUCUCCCUCCUAAGGAGAAGACUGCGGGUUCGGCUCCCGUACGGAACG, the yeast fitness is reported as 0.736.
Work on GUUUCGUUGGCGUAAUGGUAACGCGUCUCCCUCCUAAGGAGAGGACUGUGGGUUCGAGUCCCGUACGAAACG yielded a yeast fitness of at most 0.5.
For GUUUCGUUGGAGUAAUGGUAACGCGUCUCCCUCCUAAGGAGAAGACUGCGGGUUCGAGUCCCGUCCGGAACG, the yeast fitness was 0.538.
For GUUUCGUUGGAGUCAUGGUAACGCGUCACCUUCCUAUGAAGGAGACUGCGGGUUCGAGUCCCGUACGGAACG, the yeast fitness was 0.645.
With GUUUCGUUGGCGUAAUGGUAACGCGUCUCCCUCCUAAGGGGAAGACUGCGGGUUCGAGUCCCGUUCGGAACG the yeast fitness was 0.596.
Work on GUUUGGUUGGCGUAAUGGUAACGCGUCUUCCUCCUAAGGAGAAGACUGCGGGUUCGAGUCCCAUGCGGAACG yielded a yeast fitness of 0.535.
For GUUUGGUUGGCGUAAUGCUAACGCGUCUCCCUCUUAAGGAGAAGACUGCGGGUUCGAGUCCCGUACGGCACG, the yeast fitness was at most 0.5.
GUUUCGUUGGCGUAAUGGUAACGCGUCUCCCUCCUAAGGAGAAGACUGCGGGUUCGGGUCCCGUACGGAACG gave a yeast fitness of 0.872.
Work on GUUUCGUUGGCGUAAUGGUAACGCGUCUCCCUCCUAAGGAGAAGACUGCGGGUUCGCGUCCCGUACGGAACG yielded a yeast fitness of 0.709.
GUUUAGUUGGCGUAAUGGUAACGCGUCUCCCUCCUAAGGAGAAGACUGCGGGUUCGAGUCUCGUACGGAACG gave a yeast fitness of 0.719.
In the case of GUUUUGUUGGCGUCAUGGUAACGCGUCUCCCUCCUAAGGAGAAGACUGCGGGUUCGAGUCCCGUACGAAACG, the yeast fitness is reported as at most 0.5.
In the case of GUUUCGUUGGAGUAAUGGUAAUGCGUCUCCCUCCUAAGGAGUAGACUGCGGGUUCGAGUCCCGUACGGAACG, the yeast fitness is reported as 0.577.
In the case of GUUUCGUUGGAGUAAUGGUAACGCGUCUCCCUCCUAAGGAGAAGAUUGCGGGUUCGAGCCCCGUACGGAACG, the yeast fitness is reported as at most 0.5.
Variant GUUUGGUUGGCGUAAUGGUAACGCGUCCCCCUCCUAAGGAGAAGACUGCGGGUUCGAGUCCCGUACCGAACG has a yeast fitness of 0.909.
Work on GUUUGGUUAGCGUAAUGGUAACGCGUCUCCCUCCUAAGGAGAAGACUGCGCGUUCGAGUCCCGUACGGAACG yielded a yeast fitness of at most 0.5.
Variant GUUUCGUUGGCGUAAUGGUAACGCGUCUCCCUCCUAAGGAGAAGGCUGCGGGGUCGAGUCCCGUACGGAACG has a yeast fitness of at most 0.5.
For GUUUCGUUGGCGUAAUGGUAACGCGUCUCCCUCCUAAGGAGAAGUCUGCGGGUUCGAGUCCCGUAGGGAACG, the yeast fitness was 0.598.
Variant GUUUGGUUGGCGUAAUGGUAACGCGUCCCCCUCCUAAGGAGAAGACUGCGGGUUCGAGUCCCGUACGGACCG has a yeast fitness of 0.637.
GUUUCGUUGGCGUAAUGGUAACGCGUCUCCCUCCUAAGGAGGAGACUGUGGGUUCGAGUCCCGUACGGAACG showed a yeast fitness of 0.704.
GUUUCGUUGGGGUAAUGGUAACGCGUCUCCCUCUUAAGGAGAAGACUGCGGGUUCAAGUCCCGUACGGAACG showed a yeast fitness of at most 0.5.
GUUUCGUUGGGGUAAUGGUAACGCGUCUCCCUCUUAAGGAGAAGACUGCGGGUUCGAGUCCCGUACGGAACG gave a yeast fitness of 0.551.
With GUUUCGUUGGGGUAAUGGUAACGCGUCUUCCUCCUAAGGAGAAGACUGCGGGUUCGAGUCCUGUACCGAACG the yeast fitness was at most 0.5.
Work on GUUUCGUUGGCGUAAUGGUAACGCGUCUCCCUCCUAAGGUGUAGAUUGCGGGUUCGAGUCCCGUACGGAACG yielded a yeast fitness of at most 0.5.
In the case of GUUUCGUUGGAGUAAUGGUAACGCGUCUCCCUCCUAAGGAGGAGACUCCGGGUUCGAGUCCCGUUCGGAACG, the yeast fitness is reported as 0.555.
For GUUUCGUUGGGGUAAUGAUAACGCGCCUCCCUCCUAAGGAGAAGACUGCGGCUUCGAGUCCCGUACGGAACG, the yeast fitness was at most 0.5.
With GUUUCGUUGGCGUAAUGGUAACGCGUCUCCCUCCUAAGGAGAAGCCUGCGGGUUCGAGUCCCGUACGGUACG the yeast fitness was 0.822.
With GUUUCGUUGGAAUAAUGGUAACGCGUCUCCCUCCUAAGGAGUAGACUGUGAGUUCGAGUCCCGUACGGAACG the yeast fitness was at most 0.5.
GUUUCGUUGGAGUAAUGGUAACGCGUCUCCCUCCUACGGAGAAGACUGCGGGUUCGAGUCCCGUCCGGAACG gave a yeast fitness of at most 0.5.
With GUUUGGUUGGCGUACUGGUAACGCGUCUCCCUCCUAAGGAGCAGACUGCGGGUUCGAGUCCCGUACGGAACG the yeast fitness was at most 0.5.
In the case of GUUUGGUUGGCGUAAUGGUAACGCGUCUCCCUCCUAAGGAAAAGACUGCGGGUUCGAGUCCCGUACGGAGCG, the yeast fitness is reported as at most 0.5.
With GUUUUGUUGGCGUAAUGGUAACGCGUCUCCCUCCUAAGGAGAAGACUGCGGGUUCGAGUCCCGUACGGAACG the yeast fitness was 1.01.
Work on GUUUAGUUGGCGUAAUGGUAACGCGUCUCCCUCCUAAGGAGAAGACUGCGGGUUCGAGUCCCGUACGGAACG yielded a yeast fitness of 0.796.
GUUUGGUUGGCGUAAUGGUAACGCGUCUCCCUCCUAAGGAAAAGACUGCGGGUUCGAGUCCCGUACGGAACG showed a yeast fitness of 0.505.
For GUUUCGUUGGGGUAAUGCUAACGCGUCUCCCUCCUAAGGAGAAGACAGCGGGUUCGAGUCCCAUACGGAACG, the yeast fitness was at most 0.5.
With GUUUGGUUGGCGUAAUGGUAACGCGUCUCCCUCCUAAGGAGAAGGCUGCGGGUUCGAGUCCCGUACGGAACG the yeast fitness was 0.634.
Work on GUUUGGGUGGCGUAAUGGUAACGCGUCUCCCUACUAAGGAGAAGACUGCGGGUUCGAGUCCCGUACGGAUCG yielded a yeast fitness of at most 0.5.
Work on GUUUCGUUGGCGUAAUGGUAACGCGUCUCCCUCCUAAGGAGAAGCCUGCGGGUUCGAGUCUCGUACGGAACG yielded a yeast fitness of 0.738.
GUUUAGUUGGCGUAAUGGUAACGCGUCUCCCUCCUAAGGAGAAGACUGCGGGUUCGAGCGCCGUACGGAACG gave a yeast fitness of at most 0.5.
Work on GUUUCGUUGGCGUAAUGGUAACGCGUCUCCCUCCUAAGGAGAAGACUGCGGGUUCGUGUCCCGUACGGAUCG yielded a yeast fitness of 0.578.
In the case of GUUUCGUUGGGGUAAUGGUAACGAGUCUCCCUCCUUAGGAGACGACUGCGGGUUCGAGUCCCGUACGGAACG, the yeast fitness is reported as 0.55.
With GUUUCGUUGGCGUAAUGGUAACGCGUCUCCCUCCUAAGGUGAAGACUGCGGGUUCGAGUCCCGUACGCAACG the yeast fitness was 0.68.
Work on GUUUCGUUGGAGUAAUGGUAACGCGUCACCUUCCUAAGGAGAAGACUGCGCGUUCAAGUCCCGUACGGAACG yielded a yeast fitness of at most 0.5.
For GUUUCGUUGGGGUAAUGGUAACGCGUCUCCCUCUUAAGGAGAAGACUGCGGGUUUGAGUCCCGUACGGAACG, the yeast fitness was at most 0.5.
For GUUUAGUUGGCGUAUUGGUAACGCGUCUCCCUCUUAAGGAGAAGACUGCGGGUCCGAGUCCUGUACGGAACG, the yeast fitness was at most 0.5.
For GUUUCGUUGGGGUAAUGGUAACGCGUCUCCCUCCUAAGGAGAAGUCUGCGGGUUCGAGUCCCGUACGGAACG, the yeast fitness was 0.545.
Work on GUUUCGUUGGCGUAAUGGUAACGCGUCUCCCUCCUAAGGAGACGACUGCGGGUUCGAGUCCCGUUCGGAACG yielded a yeast fitness of 0.75.
In the case of GUUUCGUUGGAAUAAUGGUAACGCGUCUCCCUCCUAAGGAGAAGACUACGGGUUCGCGUCCCGUACGGAACG, the yeast fitness is reported as at most 0.5.
Variant GUUUCGUUGGCGUAAUGGUAACGCGUCUCCCUCCUAAGGAGCAGACUGCGGGUUCGAAUCCCGUACGGAACG has a yeast fitness of 0.567.
Variant GUUUCGUUGGAGUAAUGGUAACGCGUCUCCCUCCUAAGGAGAAGACUGCGGGUUCGAGUCCCGUACUGAACG has a yeast fitness of at most 0.5.
Work on GUUUAGUUGGCGUAAUGGUAACGCGUCUCCCUCCUAAGGCGAAGACUGCGGGUUCGAGUCCCGUACGCAACG yielded a yeast fitness of at most 0.5.
Variant GUUUCGUUGGCGUAAUGGUAACGCGUCUCCCUCCUAAGGAGUAGACUGCGGGUUCGAGUCGCGUACGGAACG has a yeast fitness of 0.593.
GUUUGGUUGGCGUAAUGGUAACGCGUCUUCCAUCUAAGGAGAAGACUGCGGGUUCGAGUCCCGUACUGAGCG showed a yeast fitness of 0.54.
GUUUCGUUGGCGUAAUGGUAACGCGUCUCCCUCCUAAGGAGAAGACUGCGGGUUCGAGUCCCGUACGGAGCG gave a yeast fitness of 0.941.
Work on GUUUCGUUGGCGUAAUGGUAACGCGUCUCCCUCCUAAGGAGCAGACUGCGGGUUUGAGUCCCGUACGGAACG yielded a yeast fitness of at most 0.5.
Variant GUUUCGUUGGCGUAAUGGUAACGCGUCUCCCUCCUAAGGAGCAGACUGCGGGUUCGAGUCCCGUACGGAACG has a yeast fitness of 0.912.
GUUUCGUUGGCGUAAUGGUAACGCGUCUCCCUCCUAAGGAGGAGACUGCGGGUUCGAGUCCCGUACGGAACG showed a yeast fitness of 0.868.
GUUUCGUUGGAGUAAUGGUAACGCGUCUCCCUCCUACGGAGAAGACUGCGGGUUCGAGUCCCGUACGGAACG gave a yeast fitness of 0.569.
With GUUUGGUUGGCGUAAUGGUAACGCGUCCCCCUCCUAAGGAGAAGACUGCGGGUUCGAGUCACGUACGGAACG the yeast fitness was at most 0.5.
With GUUUCGUUGGCGUAAUGGUAACGCGUCUCCCUCCUAAGGAGAAGACUGCGGGUUCGAGUCCCGUACGGGACG the yeast fitness was 0.901.
Work on GUUUCGUUGGCGUAAUGGUAACGCGUCUCCCUCCUAAGGGGAAGACUGCGGGUUCGAGUCCCGCACGGAACG yielded a yeast fitness of 0.952.
Work on GUUUCGUUGGAGUAAUGGUAACGCGUCUCCCUCCUAAGAAGAAGACUGCGAGUUCGAGUCCCGUACCGAACG yielded a yeast fitness of at most 0.5.
GUUUGGUUGGCAUUAUGGUAACGCGUCUCCCUCCUAAGGAGAAGACUGCGGGUACGUGUCCCGUACGGAACG showed a yeast fitness of at most 0.5.
For GUUUCGUUGGCGUAAUGGUAACGCGUCUCCCUCCUAAGGGGAAGACUGCGGGGUCGCGUGCCGUUCGGAACG, the yeast fitness was 0.583.
Variant GUUUCGUUGGCGUAAUGGUAACGCGUCUCCCUCCUAAGGAGGAGACUGCGGGUUCGAGUCCCGUAAGGAACG has a yeast fitness of at most 0.5.
Variant GUUUGGUUGGCGUAAUGGUAACGCGUCUCCCUCUUAAGGAGAAGACUGCGGGUACGAGUCCCGUACGGAACG has a yeast fitness of at most 0.5.
